ChEMBL document CHEMBL1143707, “7-Arylpiperazinylalkyl and 7-tetrahydroisoquinolinylalkyl derivatives of 8-alkoxy-purine-2,6-dione and some of their purine-2,6,8-trione analogs as 5-HT(1A), 5-HT(2A), and 5-HT(7) serotonin receptor ligands” (Bioorg Med Chem, 2007)

How the values were obtained:
Format in all cases: functional
Mus musculus [1] = test: Effect on compound induced hypothermia in Swiss Albino mouse at 5 mg/kg in presence of 0.1 mg/kg WAY 100635 after 60 mins relative to control
Outline: (§1)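 Male Albino Swiss mice. WAY 100635 (0.1 mg/kg sc, in distilled water) given 15 min before the agonist (5 mg/kg sc, in saline). Rectal temperature recorded 30 and 60 min after agonist and expressed as Δt from basal; n = 8 per group; compared with vehicle + agonist group.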

Mus musculus [2] = test: Effect on compound induced hypothermia in Swiss Albino mouse at 5 mg/kg, sc in presence of 0.1 mg/kg WAY 100635 after 30 mins relative to control; outline: as §1
Mus musculus [3] = test: Decrease in body temperature in Swiss Albino mouse at 5 mg/kg, sc after 60 mins relative control; details: route subcutaneous
Outline: (§2)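 Male Albino Swiss mice (24-28 g); drug dissolved in saline, injected sc at 10 mL/kg. Rectal temperature recorded with a thermometer at 30 and 60 min after injection. Result expressed as change (Δt) from basal temperature taken at the start of the experiment; n = 8 per group; mean ± SEM versus vehicle.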

Mus musculus [4] = test: Decrease in body temperature in Swiss Albino mouse at 5 mg/kg, sc after 30 mins relative control; details: route subcutaneous; outline: as §2
Mus musculus [5] = test: Antidepressant activity in Swiss Albino mouse assessed as immobility time during final 4 mins of 6 mins session at 10 mg/kg, ip administered 30 mins before the test in forced-swimming test; details: route intraperitoneal
Outline: (§3)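 Male Albino Swiss mice (24-28 g), ip in 1% aqueous Tween 80 suspension (10 mL/kg), 30 min pretest; single glass cylinder (25 cm high, 10 cm diameter), 6 cm water at 23–25 °C for 6 min; immobility (floating, minimal head-keeping movements) timed over final 4 min; n = 9-10/group; mean ± SEM.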

Mus musculus [6] = test: Antidepressant activity in Swiss Albino mouse assessed as immobility time during final 4 mins of 6 mins session at 20 mg/kg, ip administered 30 mins before the test in forced-swimming test; details: route intraperitoneal; outline: as §3
Mus musculus [7] = test: Antidepressant activity in Swiss Albino mouse assessed as immobility time during final 4 mins of 6 mins session at 30 mg/kg, ip administered 30 mins before the test in forced-swimming test; details: route intraperitoneal
Mus musculus [8] = test: Locomotor activity in Swiss Albino mouse assessed as number of crossings in 6 mins at 10 mg/kg, ip administered 30 mins before the test; details: route intraperitoneal
Outline: (§4)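 Male Albino Swiss mice dosed ip 30 min before test (compound in 1% Tween 80; imipramine in distilled water); individual cages with IR beam sensors, consecutive beam breaks scored as ambulatory counts during first 6 min and over a 30-min session; n = 10/group; mean ± SEM.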

Mus musculus [9] = test: Locomotor activity in Swiss Albino mouse assessed as number of crossings in 6 mins at 20 mg/kg, ip administered 30 mins before the test; details: route intraperitoneal; outline: as §4
Mus musculus [10] = test: Locomotor activity in Swiss Albino mouse assessed as number of crossings in 6 mins at 30 mg/kg, ip administered 30 mins before the test; details: route intraperitoneal; outline: as §4
Mus musculus [11] = test: Locomotor activity in Swiss Albino mouse assessed as number of crossings in 30 mins at 10 mg/kg, ip administered 30 mins before the test; details: route intraperitoneal; outline: as §4
Mus musculus [12] = test: Locomotor activity in Swiss Albino mouse assessed as number of crossings in 30 mins at 30 mg/kg, ip administered 30 mins before the test; details: route intraperitoneal; outline: as §4

SMILES | Activity (Mus musculus [1]) | Activity (Mus musculus [2]) | Activity (Mus musculus [3]) | Activity (Mus musculus [4]) | Activity (Mus musculus [5]) | Activity (Mus musculus [6]) | Activity (Mus musculus [7]) | Activity (Mus musculus [8]) | Activity (Mus musculus [9]) | Activity (Mus musculus [10]) | Activity (Mus musculus [11]) | Activity (Mus musculus [12])
CCCN(CCC)C1CCc2cccc(O)c2C1 (configuration not stated) [8-OH-DPAT] | 0.1 °C | -0.1 °C | -0.7 °C | -1 °C | – | – | – | – | – | – | – | –
CN(C)CCCN1c2ccccc2CCc2ccccc21 [IMIPRAMINE] | – | – | – | – | 149.1 s | 107.8 s | 76.4 s | 338 | 314.9 | 300.9 | 877 | 602.3
